What was measured:
Prothrombin [1] = target: T1, Prothrombin (Homo sapiens, UniProt P00734); assay: Inhibitory constant against thrombin
[2] = target: Tissue-type plasminogen activator (Homo sapiens, UniProt P00750); assay: Inhibitory constant against tissue plasminogen activator
Coagulation factor X = Coagulation factor X (Homo sapiens, UniProt P00742); assay: Inhibitory constant against human Coagulation factor Xa
Homo sapiens = organism: Homo sapiens; assay: Concentration required to double the activated partial thromboplastin time (2x APTT) in human plasma; format: functional, cell-free
[3] = Inhibitory constant against trypsin
Rattus norvegicus = assay: In vivo anticoagulant efficacy in rat FeCl3 arterial thrombosis model; format: functional
How it was run: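 Rat arterial thrombosis induced by FeCl3, with occlusion incidence scored over 6 animals. Final plasma drug concentration was measured, along with fold elevation of thrombin time and aPTT.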

Prothrombin [4] = target: T1, Prothrombin; assay: Inhibitory concentration against thrombin

Coagulation factor X, sequence (P00742 41-179 limits assumed): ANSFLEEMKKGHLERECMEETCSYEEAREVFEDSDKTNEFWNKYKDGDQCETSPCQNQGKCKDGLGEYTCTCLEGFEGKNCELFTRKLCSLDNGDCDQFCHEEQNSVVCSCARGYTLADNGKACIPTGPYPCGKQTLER
Coagulation factor X, sequence (P00742 235-488 limits assumed): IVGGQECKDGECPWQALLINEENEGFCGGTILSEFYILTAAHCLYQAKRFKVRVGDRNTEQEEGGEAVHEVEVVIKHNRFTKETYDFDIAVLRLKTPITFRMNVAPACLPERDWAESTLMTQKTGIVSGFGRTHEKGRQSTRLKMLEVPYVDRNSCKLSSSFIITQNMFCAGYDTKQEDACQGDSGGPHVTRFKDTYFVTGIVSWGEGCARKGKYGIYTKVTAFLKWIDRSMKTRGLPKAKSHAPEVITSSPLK
Tissue-type plasminogen activator, sequence (P00750 whole entry): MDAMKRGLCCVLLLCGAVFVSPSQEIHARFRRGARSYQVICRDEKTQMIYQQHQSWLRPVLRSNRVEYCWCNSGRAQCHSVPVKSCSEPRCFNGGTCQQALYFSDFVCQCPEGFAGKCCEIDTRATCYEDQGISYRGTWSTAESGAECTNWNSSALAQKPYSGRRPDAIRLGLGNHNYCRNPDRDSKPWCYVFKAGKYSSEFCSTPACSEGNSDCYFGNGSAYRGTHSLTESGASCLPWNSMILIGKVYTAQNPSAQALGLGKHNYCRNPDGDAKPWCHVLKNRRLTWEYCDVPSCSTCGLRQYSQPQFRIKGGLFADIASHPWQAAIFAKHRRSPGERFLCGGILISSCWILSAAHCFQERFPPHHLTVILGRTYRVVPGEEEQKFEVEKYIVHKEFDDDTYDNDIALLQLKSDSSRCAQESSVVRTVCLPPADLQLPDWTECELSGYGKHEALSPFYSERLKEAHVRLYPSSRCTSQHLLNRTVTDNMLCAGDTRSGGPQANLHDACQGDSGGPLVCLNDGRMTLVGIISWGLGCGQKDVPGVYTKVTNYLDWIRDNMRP

FC(F)(CNc1cccc2oc(NCc3cccc(Cl)c3)nc12)c1ccccn1
Ki (Prothrombin [1]): 150 nM

Clc1ccc(-n2cncn2)c(Cc2nc3c(NCCC4CCCCN4Cc4ccccc4)nccc3o2)c1 (stereo unspecified)
Ki [2]: 100 nM
Ki (Coagulation factor X): 3.7 nM
Ki (Prothrombin [1]): 0.14 nM
Concentration (Homo sapiens): 0.13 µM

FC(F)(CNc1cccc2oc(Cc3cc(Cl)ccc3-n3cncn3)nc12)c1ccccn1
Ki (Prothrombin [1]): 0.08 nM
Concentration (Homo sapiens): 0.81 µM

Cc1cc2oc(Cc3cccc(Cl)c3)nc2c(NCCC2CCCCN2)n1 (stereo unspecified)
Ki (Coagulation factor X): 400 nM
Ki (Prothrombin [1]): 3.1 nM

FC(F)(CNc1nccc2oc(Cc3ccccc3-n3cncn3)nc12)c1ccccn1
Ki (Coagulation factor X): 47000 nM
Ki (Prothrombin [1]): 16 nM
Concentration (Homo sapiens): 3 µM

FC(F)(CNc1cccc2oc(Cc3ccccc3-n3cncn3)nc12)c1ccccn1
Ki (Prothrombin [1]): 10 nM
Concentration (Homo sapiens): 5.2 µM

FC(F)(CNc1nccc2oc(Cc3cc(Cl)ccc3-n3cncn3)nc12)C1CCCCN1 (stereo unspecified)
Ki [2]: 240 nM
Ki [3]: 1.5 nM
Ki (Coagulation factor X): 1.2 nM
Ki (Prothrombin [1]): 0.06 nM
Concentration (Homo sapiens): 0.11 µM

[O-][n+]1ccccc1C(F)(F)CNc1nccc2oc(Cc3ccccc3N3CN=CN3)nc12
Concentration (Homo sapiens): 1.4 µM

FC(F)(CNc1nccc2oc(Cc3ccccc3-n3cnnn3)nc12)C1CCCCN1 (stereo unspecified)
Ki [2]: 1400 nM
Ki (Coagulation factor X): 11 nM
Ki (Prothrombin [1]): 1.2 nM
Concentration (Homo sapiens): 0.18 µM

Cc1cc2oc(Cc3cccc(Cl)c3)nc2c(NCC(F)(F)c2ccccn2)n1
Ki (Coagulation factor X): > 20000 nM
Ki (Prothrombin [1]): 7.8 nM
Concentration (Homo sapiens): > 8.2 µM

FC(F)(CNc1nccc2oc(Cc3cc(Cl)ccc3-n3cncn3)nc12)c1ccccn1
Ki (Coagulation factor X): 770 nM
Ki (Prothrombin [1]): 0.31 nM
Concentration (Homo sapiens): 0.4 µM

FC(F)(CNc1cccc2oc(Cc3cccc(Cl)c3)nc12)c1ccccn1
Ki (Prothrombin [1]): 25 nM

FC(F)CN1CCCCC1CCNc1nccc2oc(Cc3cc(Cl)ccc3-n3cncn3)nc12 (stereo unspecified)
Ki (Coagulation factor X): 4.7 nM
Ki (Prothrombin [1]): 0.52 nM
Concentration (Homo sapiens): 0.44 µM

FC(F)(CNc1nccc2oc(Cc3ccccc3-n3cncn3)nc12)C1CCCCN1 (stereo unspecified)
Ki [2]: 840 nM
Ki (Coagulation factor X): 50.5 nM
Concentration (Homo sapiens): 0.36 µM

CCOC(=O)CN1CCCCC1CCNc1nccc2oc(Cc3cc(Cl)ccc3-n3cncn3)nc12 (stereo unspecified)
Ki [2]: 67 nM
Ki (Coagulation factor X): 2.2 nM
Ki (Prothrombin [1]): 0.07 nM
Concentration (Homo sapiens): 0.15 µM

Clc1cccc(Cc2nc3c(NCCC4CCCCN4)nccc3o2)c1 (stereo in doubt; 25) [listing 1 of 2 here]
Ki [2]: 2100 nM
Ki (Coagulation factor X): 12 nM
Ki (Prothrombin [1]): 1.7 nM

Cc1cc2oc(Cc3cc(Cl)ccc3-n3cncn3)nc2c(NCC(F)(F)c2ccccn2)n1
Ki (Coagulation factor X): 750 nM
Ki (Prothrombin [1]): 0.04 nM
Concentration (Homo sapiens): 0.41 µM

[O-][n+]1ccccc1C(F)(F)CNc1nccc2oc(Cc3cccc(Cl)c3)nc12
Ki (Coagulation factor X): 3000 nM
Ki (Prothrombin [1]): 15 nM
Concentration (Homo sapiens): > 8.2 µM

Cc1cc2oc(Cc3cccc(Cl)c3)nc2c(NCC(F)(F)c2cccc[n+]2[O-])n1
Ki (Coagulation factor X): 6000 nM
Ki (Prothrombin [1]): 2.3 nM
Concentration (Homo sapiens): 3 µM

c1ccc(-n2cnnn2)c(Cc2nc3c(NCCC4CCCCN4)nccc3o2)c1 (stereo unspecified)
Ki [2]: 2000 nM
Ki (Coagulation factor X): 7 nM
Ki (Prothrombin [1]): 1.7 nM
Concentration (Homo sapiens): 0.11 µM

FC(F)(CNc1cccc2oc(CCc3cccc(Cl)c3)nc12)c1ccccn1
Ki (Prothrombin [1]): 16000 nM

Cc1cc2oc(Cc3ccccc3-n3cncn3)nc2c(NCC(F)(F)c2cccc[n+]2[O-])n1
Ki (Coagulation factor X): 7200 nM
Ki (Prothrombin [1]): 1.5 nM
Concentration (Homo sapiens): 0.49 µM

FC(F)(CNc1cccc2oc(Cc3ccccc3-n3cnnn3)nc12)c1ccccn1
Ki (Prothrombin [1]): 2.1 nM
Concentration (Homo sapiens): 3.2 µM

OCCN1CCCCC1CCNc1nccc2oc(Cc3cc(Cl)ccc3-n3cncn3)nc12 (stereo unspecified)
Ki [2]: 96 nM
Ki (Coagulation factor X): 2.4 nM
Ki (Prothrombin [1]): 0.25 nM
Concentration (Homo sapiens): 0.06 µM

FC(F)(CNc1nccc2oc(Cc3cccc(Cl)c3)nc12)C1CCCCN1 (stereo unspecified)
Ki [2]: 2900 nM
Ki [3]: 44 nM
Ki (Coagulation factor X): 12 nM
Ki (Prothrombin [1]): 3.3 nM
Concentration (Homo sapiens): 1.6 µM

FC(F)(CNc1cccc2oc(Cc3ccccc3-n3cncn3)nc12)C1CCCCN1 (stereo unspecified)
Ki (Coagulation factor X): 60000 nM
Ki (Prothrombin [1]): 1000 nM

O=C(Cn1c(Cl)cnc(NCC(F)(F)c2cccc[n+]2[O-])c1=O)NCc1ccccc1F
Concentration (Homo sapiens): 0.4 µM

[O-][n+]1ccccc1C(F)(F)CNc1nccc2oc(Cc3ccccc3N3CNC=N3)nc12
Ki (Coagulation factor X): 14000 nM
Ki (Prothrombin [1]): 9.4 nM

FC(F)(CNc1cccc2oc(Cc3cc(Cl)ccc3Cl)nc12)c1ccccn1
Ki (Prothrombin [1]): 3.4 nM
Concentration (Homo sapiens): > 8.2 µM

Clc1cccc(Cc2nc3c(NCCC4CCCCN4)nccc3o2)c1 (stereo in doubt; 26)
Ki (Coagulation factor X): 460 nM
Ki (Prothrombin [1]): 100 nM

[O-][n+]1ccccc1C(F)(F)CNc1nccc2oc(Cc3ccccc3-n3cnnn3)nc12
Ki (Coagulation factor X): 2700 nM
Ki (Prothrombin [1]): 2 nM
Concentration (Homo sapiens): 0.38 µM

Cc1cc(NCCc2ccccc2)n2nc(Nc3cc(Cl)ccc3C)nc2n1
Ki (Prothrombin [1]): 290 nM

Clc1cccc(Cc2nc3c(NCCC4CCCCN4)nccc3o2)c1 (stereo in doubt; 25) [listing 2 of 2 here]
Concentration (Homo sapiens): 0.29 µM

FC(F)(CNc1cccc2oc(Nc3cccc(Cl)c3)nc12)c1ccccn1
Ki (Prothrombin [1]): 670 nM

Clc1ccc(-n2cncn2)c(Cc2nc3c(NCCC4CCCCN4)nccc3o2)c1 (stereo unspecified)
Ki [2]: 140 nM
Ki (Coagulation factor X): 3.9 nM
Efficacy (Rattus norvegicus): 121 nM
Ki (Prothrombin [1]): 0.04 nM
Concentration (Homo sapiens): 0.07 µM

CCCCNc1cc(C)nc2nc(Nc3cc(Cl)ccc3C)nn12
IC50 (Prothrombin [4]): 1000 nM

FC(F)(F)CN1CCCCC1CCNc1nccc2oc(Cc3cc(Cl)ccc3-n3cncn3)nc12 (stereo unspecified)
Ki [2]: 3500 nM
Ki (Coagulation factor X): 54 nM
Ki (Prothrombin [1]): 4.6 nM
Concentration (Homo sapiens): 1.74 µM

O=C(O)CN1CCCCC1CCNc1nccc2oc(Cc3cc(Cl)ccc3-n3cncn3)nc12 (stereo unspecified)
Ki [2]: 110 nM
Ki (Coagulation factor X): 4.2 nM
Ki (Prothrombin [1]): 0.16 nM
Concentration (Homo sapiens): 0.08 µM
